In ChEMBL document CHEMBL3526048, “In vitro metabolism of rivoglitazone, a novel peroxisome proliferator-activated receptor γ agonist, in rat, monkey, and human liver microsomes and freshly isolated hepatocytes” (Drug Metab Dispos, 2011):

Key:
Liver microsome [1] = experiment: Drug level in Sprague-Dawley rat liver microsomes treated with [14C]-rivoglitazone at 20 uM after 2 hrs by radio-HPLC/LC-MS/MS analysis in presence of NADPH-generating system and NADPH-generating system/SAM; format: ADME
Procedure, shortened: (§1)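 Pooled male liver microsomes (1 mg/ml protein; rat from 94 Sprague-Dawley, monkey from 8 cynomolgus, human from 23 donors) were incubated with [¹⁴C]rivoglitazone (20 μM). Buffer: 10 mM potassium phosphate (pH 7.4). Cofactors: NADPH-generating system (2 mM NADP⁺, 20 mM G6P, 2 U/ml G6PDH, 10 mM MgCl₂), with or without 2 mM SAM. Incubation 2 h at 37°C with shaking; controls lacked NADPH system and SAM alone. Acetonitrile stop, radio-HPLC plus LC-MS.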

Cytochrome P450 3A4 = Cytochrome P450 3A4 (Homo sapiens, UniProt P08684); experiment: Activity of human CYP3A4 expressed in microsomes isolated from baculovirus infected insect cell assessed as enzyme-mediated compound formation treated with [14C]-rivoglitazone at 20 uM after 2 hrs by radio-HPLC/LC-MS/MS analysis in presence of NADPH-generating system and NADPH-generating system/SAM; format: ADME
Hepatocyte [2] = experiment: Drug level in rat hepatocytes treated with [14C]-rivoglitazone at 30 uM after 3 hrs by radio-HPLC/LC-MS/MS analysis in presence of NADPH-generating system and NADPH-generating system/SAM; format: ADME, cell-based
Cytochrome P450 1A2 = biological target: T1, Cytochrome P450 1A2 (Homo sapiens, UniProt P05177); experiment: Activity of human CYP1A2 expressed in microsomes isolated from baculovirus infected insect cell assessed as enzyme-mediated compound formation treated with [14C]-rivoglitazone at 20 uM after 2 hrs by radio-HPLC/LC-MS/MS analysis in presence of NADPH-generating system and NADPH-generating system/SAM; format: ADME
T1 sequence (P05177 whole entry): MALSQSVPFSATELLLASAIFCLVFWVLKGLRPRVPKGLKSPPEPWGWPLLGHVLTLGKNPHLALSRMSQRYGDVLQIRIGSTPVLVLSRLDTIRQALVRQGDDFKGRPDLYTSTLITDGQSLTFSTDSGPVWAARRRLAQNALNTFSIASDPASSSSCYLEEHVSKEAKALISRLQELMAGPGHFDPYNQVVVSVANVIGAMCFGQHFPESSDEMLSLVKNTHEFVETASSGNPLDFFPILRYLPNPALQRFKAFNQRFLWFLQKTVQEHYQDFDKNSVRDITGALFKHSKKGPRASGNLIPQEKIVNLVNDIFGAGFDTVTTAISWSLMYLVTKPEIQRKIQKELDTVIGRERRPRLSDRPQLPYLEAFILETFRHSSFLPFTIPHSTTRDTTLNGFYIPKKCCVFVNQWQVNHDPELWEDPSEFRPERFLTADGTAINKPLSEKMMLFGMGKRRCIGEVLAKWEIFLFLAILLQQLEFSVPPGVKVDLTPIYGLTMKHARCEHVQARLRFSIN
Procedure, shortened: (§2)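 Baculovirus/insect-cell microsomes expressing single human CYPs, 1 mg/ml protein, with 50 mM potassium phosphate (pH 7.4) or 100 mM Tris-HCl (pH 7.5). NADPH-generating system: 2 mM NADP⁺, 20 mM glucose 6-phosphate, 2 units/ml G6PDH, 10 mM MgCl₂. [¹⁴C]rivoglitazone at 20 μM, 2 h at 37°C with shaking. Control used insect-cell control supersomes. Stopped with acetonitrile; supernatant concentrated under nitrogen; metabolites analysed by radio-HPLC, LC-MS and LC-MS/MS.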

Cytochrome P450 2C8 = biological target: T2, Cytochrome P450 2C8 (Homo sapiens, UniProt P10632); experiment: Activity of human CYP2C8 expressed in microsomes isolated from baculovirus infected insect cell assessed as enzyme-mediated compound formation treated with [14C]-rivoglitazone at 20 uM after 2 hrs by radio-HPLC/LC-MS/MS analysis in presence of NADPH-generating system and NADPH-generating system/SAM; format: ADME; procedure, shortened: as §2
T2 sequence (P10632 whole entry): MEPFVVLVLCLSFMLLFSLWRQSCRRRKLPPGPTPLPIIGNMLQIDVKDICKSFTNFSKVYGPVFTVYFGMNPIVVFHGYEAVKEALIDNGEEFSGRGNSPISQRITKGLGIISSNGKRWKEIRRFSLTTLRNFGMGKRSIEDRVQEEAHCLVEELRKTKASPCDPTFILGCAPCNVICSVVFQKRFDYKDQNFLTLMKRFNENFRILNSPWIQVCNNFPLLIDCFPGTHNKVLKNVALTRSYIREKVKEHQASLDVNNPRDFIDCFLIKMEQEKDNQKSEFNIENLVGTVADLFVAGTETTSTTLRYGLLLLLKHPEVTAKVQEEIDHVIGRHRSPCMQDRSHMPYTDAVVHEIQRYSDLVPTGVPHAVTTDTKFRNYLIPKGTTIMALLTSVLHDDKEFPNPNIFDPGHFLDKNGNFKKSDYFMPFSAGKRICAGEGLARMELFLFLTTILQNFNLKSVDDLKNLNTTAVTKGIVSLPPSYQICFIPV

Cytochrome P450 3A5 = Cytochrome P450 3A5 (Homo sapiens, UniProt P20815); experiment: Activity of human CYP3A5 expressed in microsomes isolated from baculovirus infected insect cell assessed as enzyme-mediated compound formation treated with [14C]-rivoglitazone at 20 uM after 2 hrs by radio-HPLC/LC-MS/MS analysis in presence of NADPH-generating system and NADPH-generating system/SAM; format: ADME
Procedure, shortened: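 cDNA-expressed human CYP3A5 in baculovirus-insect-cell microsomes (1 mg/ml protein) was incubated with [¹⁴C]rivoglitazone (20 μM) in 50 mM potassium phosphate (pH 7.4) or 100 mM Tris-HCl (pH 7.5). NADPH-generating system: 2 mM NADP⁺, 20 mM glucose 6-phosphate, 2 units/ml G6PDH, 10 mM MgCl₂. Incubation ran 2 h at 37°C with shaking; insect-cell control supersomes served as control. Acetonitrile stop, supernatant concentrated, then radio-HPLC, LC-MS and LC-MS/MS.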

[3] = tested on: Hepatocyte (Macaca fascicularis); experiment: Drug level in monkey hepatocytes treated with [14C]-rivoglitazone at 30 uM after 3 hrs by radio-HPLC/LC-MS/MS analysis in presence of NADPH-generating system and NADPH-generating system/SAM; details: cynomolgus monkey
Cytochrome P450 2C9 = Cytochrome P450 2C9 (Homo sapiens, UniProt P11712); experiment: Activity of human CYP2C9 expressed in microsomes isolated from baculovirus infected insect cell assessed as enzyme-mediated compound formation treated with [14C]-rivoglitazone at 20 uM after 2 hrs by radio-HPLC/LC-MS/MS analysis in presence of NADPH-generating system and NADPH-generating system/SAM; format: ADME
Cytochrome P450 2C19 = Cytochrome P450 2C19 (Homo sapiens, UniProt P33261); experiment: Activity of human CYP2C19 expressed in microsomes isolated from baculovirus infected insect cell assessed as enzyme-mediated compound formation treated with [14C]-rivoglitazone at 20 uM after 2 hrs by radio-HPLC/LC-MS/MS analysis in presence of NADPH-generating system and NADPH-generating system/SAM; format: ADME; procedure, shortened: as §2
Liver microsome [4] = experiment: Drug level in human liver microsomes treated with [14C]-rivoglitazone at 20 uM after 2 hrs by radio-HPLC/LC-MS/MS analysis in presence of NADPH-generating system and NADPH-generating system/SAM; format: ADME; procedure, shortened: as §1
Hepatocyte [5] = experiment: Drug level in human hepatocytes treated with [14C]-rivoglitazone at 30 uM after 3 hrs by radio-HPLC/LC-MS/MS analysis in presence of NADPH-generating system and NADPH-generating system/SAM; format: ADME, cell-based
[6] = Drug level in cynomolgus monkey liver microsomes treated with [14C]-rivoglitazone at 20 uM after 2 hrs by radio-HPLC/LC-MS/MS analysis in presence of NADPH-generating system and NADPH-generating system/SAM; format: ADME, Macaca fascicularis; procedure, shortened: as §1
[7] = Retention time of the compound by LC-MS/MS analysis; format: physicochemical
Procedure, shortened: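 LC-MS/MS used a YMC-Pack ODS-A column (1.5 × 150 mm, 5 μm) at 30°C, 0.1 ml/min. Mobile phase was water and acetonitrile, each with 0.01% TFA. Gradient: 12→60% B over 30 min, →90% B over 5 min, hold 5 min. Detection was UV 220 nm with positive ESI Q-TOF (capillary 3300 V, cone 45 V), collision energy 20 eV and xenon as collision gas.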

Cytochrome P450 2D6 = Cytochrome P450 2D6 (Homo sapiens, UniProt P10635); experiment: Activity of human CYP2D6 expressed in microsomes isolated from baculovirus infected insect cell assessed as enzyme-mediated compound formation treated with [14C]-rivoglitazone at 20 uM after 2 hrs by radio-HPLC/LC-MS/MS analysis in presence of NADPH-generating system and NADPH-generating system/SAM; format: ADME
Hepatocyte [8] = experiment: Drug level in rat hepatocytes treated with [14C]-rivoglitazone at 30 uM after 3 hrs by radio-HPLC/LC-MS/MS analysis in presence of NADPH-generating system/SAM; format: ADME, cell-based
Hepatocyte [9] = experiment: Drug level in human hepatocytes treated with [14C]-rivoglitazone at 30 uM after 3 hrs by radio-HPLC/LC-MS/MS analysis in presence of NADPH-generating system/SAM; format: ADME, cell-based
Liver microsome [10] = experiment: Drug level in Sprague-Dawley rat liver microsomes treated with [14C]-rivoglitazone at 20 uM after 2 hrs by radio-HPLC/LC-MS/MS analysis in presence of NADPH-generating system/SAM; format: ADME; procedure, shortened: as §1
[11] = Drug level in cynomolgus monkey liver microsomes treated with [14C]-rivoglitazone at 20 uM after 2 hrs by radio-HPLC/LC-MS/MS analysis in presence of NADPH-generating system/SAM; format: ADME, Macaca fascicularis; procedure, shortened: as §1
Liver microsome [12] = experiment: Drug level in human liver microsomes treated with [14C]-rivoglitazone at 20 uM after 2 hrs by radio-HPLC/LC-MS/MS analysis in presence of NADPH-generating system/SAM; format: ADME; procedure, shortened: as §1
Hepatocyte [13] = experiment: Drug level in human hepatocytes treated with [14C]-rivoglitazone at 30 uM after 3 hrs by radio-HPLC/LC-MS/MS analysis; format: ADME, cell-based
Procedure, shortened: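 Freshly isolated hepatocytes were suspended in HBSS at 2×10^6 viable cells/ml; trypan-blue viability was rat 88%, monkey 91 and 94%, human 66, 73 and 81%. Donors were rat (7 weeks, 170 g) and two male cynomolgus monkeys. Cells were incubated with [¹⁴C]rivoglitazone (30 μM) for 3 h at 37°C under 95% O₂/5% CO₂. Acetonitrile stop, sonication, samples pooled per species, supernatant analysed by radio-HPLC and LC-MS.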

Cytochrome P450 3A4, sequence (P08684 whole entry): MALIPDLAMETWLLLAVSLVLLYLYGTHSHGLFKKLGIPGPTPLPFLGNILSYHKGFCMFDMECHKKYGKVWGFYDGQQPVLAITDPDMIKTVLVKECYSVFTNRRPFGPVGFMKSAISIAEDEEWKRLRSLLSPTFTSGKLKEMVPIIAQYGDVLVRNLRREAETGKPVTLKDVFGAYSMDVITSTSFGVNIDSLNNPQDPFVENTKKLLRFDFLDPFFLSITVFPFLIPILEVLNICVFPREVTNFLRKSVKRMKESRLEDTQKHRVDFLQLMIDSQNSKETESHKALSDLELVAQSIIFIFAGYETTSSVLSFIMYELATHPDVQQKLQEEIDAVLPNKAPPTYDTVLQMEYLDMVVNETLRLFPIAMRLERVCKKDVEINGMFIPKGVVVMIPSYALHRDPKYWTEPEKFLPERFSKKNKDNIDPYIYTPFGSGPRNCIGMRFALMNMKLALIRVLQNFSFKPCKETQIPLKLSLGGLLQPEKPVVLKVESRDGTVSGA
Cytochrome P450 3A5, sequence (P20815 whole entry): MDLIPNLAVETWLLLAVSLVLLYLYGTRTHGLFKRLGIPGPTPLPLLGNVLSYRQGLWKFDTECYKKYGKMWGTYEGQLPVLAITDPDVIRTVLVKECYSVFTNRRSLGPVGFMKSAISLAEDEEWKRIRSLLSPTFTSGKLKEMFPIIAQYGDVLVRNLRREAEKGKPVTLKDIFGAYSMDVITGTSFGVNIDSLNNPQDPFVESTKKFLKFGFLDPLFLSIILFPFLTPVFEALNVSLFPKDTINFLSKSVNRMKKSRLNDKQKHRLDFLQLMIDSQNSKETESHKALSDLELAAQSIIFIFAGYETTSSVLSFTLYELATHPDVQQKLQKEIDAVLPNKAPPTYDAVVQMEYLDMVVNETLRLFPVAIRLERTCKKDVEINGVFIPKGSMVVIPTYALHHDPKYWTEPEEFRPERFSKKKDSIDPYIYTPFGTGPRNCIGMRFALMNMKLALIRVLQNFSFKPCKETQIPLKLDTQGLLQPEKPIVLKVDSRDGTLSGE
Cytochrome P450 2D6, sequence (P10635 whole entry): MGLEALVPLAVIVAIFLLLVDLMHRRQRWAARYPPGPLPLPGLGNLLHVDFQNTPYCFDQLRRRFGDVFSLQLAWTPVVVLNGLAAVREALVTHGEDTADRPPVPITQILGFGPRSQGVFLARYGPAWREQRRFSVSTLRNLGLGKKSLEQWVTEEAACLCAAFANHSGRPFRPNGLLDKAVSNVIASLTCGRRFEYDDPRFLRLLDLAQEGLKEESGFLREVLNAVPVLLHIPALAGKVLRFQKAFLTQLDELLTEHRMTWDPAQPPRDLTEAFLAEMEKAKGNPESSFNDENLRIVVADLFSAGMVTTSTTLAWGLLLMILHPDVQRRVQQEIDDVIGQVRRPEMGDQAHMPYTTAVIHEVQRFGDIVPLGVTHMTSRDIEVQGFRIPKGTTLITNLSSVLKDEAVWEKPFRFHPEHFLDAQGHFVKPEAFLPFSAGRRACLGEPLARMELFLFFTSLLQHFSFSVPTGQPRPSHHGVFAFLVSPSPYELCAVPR
Cytochrome P450 2C9, sequence (P11712 whole entry): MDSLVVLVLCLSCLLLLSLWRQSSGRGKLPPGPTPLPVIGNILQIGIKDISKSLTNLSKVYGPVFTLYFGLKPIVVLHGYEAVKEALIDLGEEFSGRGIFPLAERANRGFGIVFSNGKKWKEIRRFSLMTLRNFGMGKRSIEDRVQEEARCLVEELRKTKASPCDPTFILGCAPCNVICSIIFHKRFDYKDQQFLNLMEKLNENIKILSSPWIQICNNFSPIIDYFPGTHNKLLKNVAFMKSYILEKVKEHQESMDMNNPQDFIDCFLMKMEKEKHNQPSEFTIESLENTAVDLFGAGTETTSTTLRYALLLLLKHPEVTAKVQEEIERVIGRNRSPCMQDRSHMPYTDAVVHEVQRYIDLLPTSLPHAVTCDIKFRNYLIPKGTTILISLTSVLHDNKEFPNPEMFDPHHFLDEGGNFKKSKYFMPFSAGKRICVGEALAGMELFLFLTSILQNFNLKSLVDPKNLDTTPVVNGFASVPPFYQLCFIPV
Cytochrome P450 2C19, sequence (P33261 whole entry): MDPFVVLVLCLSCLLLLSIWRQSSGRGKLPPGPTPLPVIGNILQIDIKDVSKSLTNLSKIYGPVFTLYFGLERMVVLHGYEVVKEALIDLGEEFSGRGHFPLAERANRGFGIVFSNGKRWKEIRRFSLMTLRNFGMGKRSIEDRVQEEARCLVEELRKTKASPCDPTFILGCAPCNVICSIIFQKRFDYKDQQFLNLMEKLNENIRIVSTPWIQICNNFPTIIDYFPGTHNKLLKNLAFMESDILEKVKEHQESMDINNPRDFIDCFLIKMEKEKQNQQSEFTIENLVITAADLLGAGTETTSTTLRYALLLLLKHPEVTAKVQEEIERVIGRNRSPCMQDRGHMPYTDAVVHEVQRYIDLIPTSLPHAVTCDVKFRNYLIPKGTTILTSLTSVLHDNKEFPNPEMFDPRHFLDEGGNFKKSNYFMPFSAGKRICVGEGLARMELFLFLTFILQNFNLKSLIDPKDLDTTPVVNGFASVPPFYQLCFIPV

Row | Structure (SMILES) | Drug metabolism (Liver microsome [1]) | Drug metabolism (Cytochrome P450 3A4) | Drug metabolism (Hepatocyte [2]) | Drug metabolism (Cytochrome P450 1A2) | Drug metabolism (Cytochrome P450 2C8) | Drug metabolism (Cytochrome P450 3A5) | Drug metabolism [3] | Drug metabolism (Cytochrome P450 2C9) | Drug metabolism (Cytochrome P450 2C19) | Drug metabolism (Liver microsome [4]) | Drug metabolism (Hepatocyte [5]) | Drug metabolism [6] | Retention_time [7] | Drug metabolism (Cytochrome P450 2D6) | Drug metabolism (Hepatocyte [8]) | Drug metabolism (Hepatocyte [9]) | Drug metabolism (Liver microsome [10]) | Drug metabolism [11] | Drug metabolism (Liver microsome [12]) | Drug metabolism (Hepatocyte [13])
1 | COc1ccc2nc(COc3ccc(CC(C(N)=O)S(C)(=O)=O)cc3)n(C)c2c1 (centres undefined) | – | – | – | – | – | – | – | – | – | – | – | – | 18.1 min | – | metabolite_detected | metabolite_detected | metabolite_detected | metabolite_detected | metabolite_detected | –
2 | COc1ccc2nc(COc3ccc(CC(S)C(N)=O)cc3)n(C)c2c1 (centres undefined) | metabolite_detected | metabolite_detected | – | metabolite_detected | metabolite_detected | metabolite_detected | – | metabolite_detected | metabolite_detected | metabolite_detected | – | metabolite_detected | 20.2 min | metabolite_detected | – | – | – | – | – | –
3 | COc1ccc2nc(COc3ccc(CC(SSCC(N)C(=O)O)C(=O)O)cc3)n(C)c2c1 (centres undefined) | – | – | – | – | – | – | – | – | – | – | – | – | 17.1 min | – | – | – | – | – | – | metabolite_detected
4 | COc1ccc2nc(COc3ccc(CC(C(N)=O)[S+](C)[O-])cc3)n(C)c2c1 (centres undefined) | – | – | – | – | – | – | – | – | – | – | – | – | 16.1 min | – | metabolite_detected | metabolite_detected | metabolite_detected | metabolite_detected | metabolite_detected | –

Further lines, results first:

Row | Drug metabolism (Liver microsome [1]) | Drug metabolism (Cytochrome P450 3A4) | Drug metabolism (Hepatocyte [2]) | Drug metabolism (Cytochrome P450 1A2) | Drug metabolism (Cytochrome P450 2C8) | Drug metabolism (Cytochrome P450 3A5) | Drug metabolism [3] | Drug metabolism (Cytochrome P450 2C9) | Drug metabolism (Cytochrome P450 2C19) | Drug metabolism (Liver microsome [4]) | Drug metabolism (Hepatocyte [5]) | Drug metabolism [6] | Retention_time [7] | Drug metabolism (Cytochrome P450 2D6) | Drug metabolism (Hepatocyte [8]) | Drug metabolism (Hepatocyte [9]) | Drug metabolism (Liver microsome [10]) | Drug metabolism [11] | Drug metabolism (Liver microsome [12]) | Drug metabolism (Hepatocyte [13]) | Structure (SMILES)
5 | metabolite_detected | metabolite_detected | metabolite_detected | metabolite_detected | metabolite_detected | metabolite_detected | metabolite_detected | metabolite_detected | metabolite_detected | metabolite_detected | metabolite_detected | metabolite_detected | 19.2 min | metabolite_detected | – | – | – | – | – | – | Cn1c(COc2ccc(CC3SC(=O)NC3=O)cc2)nc2ccc(O)cc21 (centres undefined)
6 | metabolite_detected | metabolite_detected | – | metabolite_detected | metabolite_detected | metabolite_detected | – | metabolite_detected | metabolite_detected | metabolite_detected | – | metabolite_detected | 16.3 min | metabolite_detected | – | – | – | – | – | – | COc1ccc2nc(COc3ccc(CC(O)C(N)=O)cc3)n(C)c2c1 (centres undefined)
7 | metabolite_detected | metabolite_detected | metabolite_detected | metabolite_detected | metabolite_detected | metabolite_detected | metabolite_detected | metabolite_detected | metabolite_detected | metabolite_detected | metabolite_detected | metabolite_detected | 21.5 min | metabolite_detected | – | – | – | – | – | – | COc1ccc2nc(COc3ccc(CC4(O)SC(=O)NC4=O)cc3)n(C)c2c1 (centres undefined)
